Source: PMC10281356 (Drug Delivery, 2023)

Key:
A549 cells = assay: MTT cytotoxicity assay on A549 cells; format: cell-based, human; conditions: peptide alone at 50 and 25 μg/mL, 24 h, n = 3
Summary of the method: (§1)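 Peptide vectors, PEGylated or not, were added alone at a series of concentrations to A549 or HepG2 cells, followed by MTT read-out. Viability (%) was calculated from absorbance of treated cells relative to untreated cells. Data given as mean ± SEM (n = 3) and compared by one-way ANOVA with Tukey's post-hoc test.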

HepG2 cells = assay: MTT cytotoxicity assay on HepG2 cells; format: cell-based, human; conditions: peptide alone at 50 and 25 μg/mL, 24 h, n = 3
Summary of the method: as §1

EGFP and luciferase mRNA = assay: Gel retardation assay, vector-mRNA binding; conditions: agarose gel electrophoresis
Summary of the method: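 Test compounds (peptide vectors, with or without PEG) mixed with EGFP or luciferase mRNA at 0.5:1 to 15:1 (w/w) to form self-assemblies. Run on agarose gel in 1× TAE at 140 V for 40 min. Stained with GelRed and imaged under UV. Unbound mRNA served as control. Complete binding was taken as loss of the free mRNA band.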

## (PEG24)-KKALLAHALHLLA LLALHLAHALKKA-NH2 [PEG24LA, PEG24-LAH4-L1]
A549 cells
  cytotoxicity of peptide compared with non-PEGylated LA peptide: significantly lower
HepG2 cells
  cytotoxicity of peptide compared with non-PEGylated LA peptide: significantly lower
EGFP and luciferase mRNA
  mRNA affinity compared with non-PEGylated LA peptide: comparable
